Source: ChEMBL document CHEMBL3526106, “Cytochrome P450 regulation by α-tocopherol in Pxr-null and PXR-humanized mice” (Drug Metab Dispos, 2013)

Columns and labels:
Parameters in all cases: dose 500 mg/kg
Mus musculus [1] = assay: Effect on Ugt1a1 gene expression in wild type mouse liver at 500 mg/kg for 7 to 14 days dosed through vitamin E-deficient base diet by qPCR method; assay type: ADME, organism-based; details: in vivo, po
How it was run: (§1)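 Male mice on vitamin E deficient diet, switched at eight weeks to the same diet with 500 mg/kg DL-α-tocopheryl acetate (controls kept deficient); killed at nine or 10 weeks, livers flash frozen. Hepatic mRNA by SYBR Green qPCR with 25 ng cDNA and 150 nM primers, triplicate reactions; comparative threshold cycle method against β-actin, fold change versus deficient diet; mean ± SEM, two-tailed t-test.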

Mus musculus [2] = assay: Effect on Ugt1a7c gene expression in male PXR-humanized mouse liver at 500 mg/kg for 7 to 14 days dosed through vitamin E-deficient base diet by qPCR method; assay type: ADME, organism-based; details: in vivo, po; how it was run: as §1
Mus musculus [3] = assay: Effect on Ugt2b5 gene expression in wild type mouse liver at 500 mg/kg for 7 to 14 days dosed through vitamin E-deficient base diet by qPCR method; assay type: ADME, organism-based; details: in vivo, po; how it was run: as §1
Mus musculus [4] = assay: Induction of Cyp4f14 gene expression in wild type mouse liver at 500 mg/kg for 7 to 14 days dosed through vitamin E-deficient base diet by qPCR method; assay type: ADME, organism-based; details: in vivo, po
How it was run: (§2)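 Male mice (wild-type, Pxr-null, hPXR; NCI-bred) on vitamin E-deficient diet from 3 weeks of age; at 8 weeks half switched to same base diet supplemented with 500 mg/kg DL-α-tocopheryl acetate, rest kept deficient. Livers harvested at 9 and 10 weeks. qPCR: 25 ng cDNA, 150 nM each primer, SYBR Green, triplicate; comparative Ct vs β-actin; fold change enriched vs deficient diet; mean ± SEM, two-tailed unpaired t-test.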

Mus musculus [5] = assay: Induction of Cyp2c39 gene expression in wild type mouse liver at 500 mg/kg for 7 to 14 days dosed through vitamin E-deficient base diet by qPCR method; assay type: ADME, organism-based; details: in vivo, po; how it was run: as §1
Mus musculus [6] = assay: Effect on Ugt1a9 gene expression in male PXR null mouse liver at 500 mg/kg for 7 to 14 days dosed through vitamin E-deficient base diet by qPCR method; assay type: ADME, organism-based; details: in vivo, po; how it was run: as §1
Mus musculus [7] = assay: Effect on Ugt1a7c gene expression in male PXR null mouse liver at 500 mg/kg for 7 to 14 days dosed through vitamin E-deficient base diet by qPCR method; assay type: ADME, organism-based; details: in vivo, po; how it was run: as §1
Mus musculus [8] = assay: Induction of Cyp4f13 gene expression in male PXR null mouse liver at 500 mg/kg for 7 to 14 days dosed through vitamin E-deficient base diet by qPCR method; assay type: ADME, organism-based; details: in vivo, po; how it was run: as §2
Mus musculus [9] = assay: Effect on Ugt1a10 gene expression in wild type mouse liver at 500 mg/kg for 7 to 14 days dosed through vitamin E-deficient base diet by qPCR method; assay type: ADME, organism-based; details: in vivo, po; how it was run: as §1
Mus musculus [10] = assay: Effect on Ugt2b5 gene expression in male PXR-humanized mouse liver at 500 mg/kg for 7 to 14 days dosed through vitamin E-deficient base diet by qPCR method; assay type: ADME, organism-based; details: in vivo, po; how it was run: as §1
Mus musculus [11] = assay: Effect on Ugt1a10 gene expression in male PXR null mouse liver at 500 mg/kg for 7 to 14 days dosed through vitamin E-deficient base diet by qPCR method; assay type: ADME, organism-based; details: in vivo, po; how it was run: as §1
Mus musculus [12] = assay: Effect on Ugt1a9 gene expression in male PXR-humanized mouse liver at 500 mg/kg for 7 to 14 days dosed through vitamin E-deficient base diet by qPCR method; assay type: ADME, organism-based; details: in vivo, po; how it was run: as §1
Mus musculus [13] = assay: Drug metabolism in male wild type mouse assessed as urinary alpha-carboxymethylbutylhydroxychroman glucuronide level at 500 mg/kg for 7 to 14 days dosed through vitamin E-deficient base diet by UPLC-ESI-QTOFMS method based metabolomics analysis; assay type: ADME, organism-based, Urine; details: in vivo, po
Mus musculus [14] = assay: Induction of Cyp2c39 gene expression in male PXR null mouse liver at 500 mg/kg for 7 to 14 days dosed through vitamin E-deficient base diet by qPCR method; assay type: ADME, organism-based; details: in vivo, po; how it was run: as §1
Mus musculus [15] = assay: Drug metabolism in male PXR null mouse assessed as urinary alpha-carboxyethylhydroxychroman glucuronide level at 500 mg/kg for 7 to 14 days dosed through vitamin E-deficient base diet by UPLC-ESI-QTOFMS method based metabolomics analysis; assay type: ADME, organism-based, Urine; details: in vivo, po
Cyp2c55 = assay: Induction of Cyp2c55 gene expression in male PXR null mouse liver at 500 mg/kg for 7 to 14 days dosed through vitamin E-deficient base diet by qPCR method; assay type: ADME, organism-based; details: po, read-out: FC; how it was run: as §1
Cyp2b10 = assay: Induction of Cyp2b10 gene expression in wild type mouse liver at 500 mg/kg for 7 to 14 days dosed through vitamin E-deficient base diet by qPCR method; assay type: ADME, organism-based; details: po, read-out: FC; how it was run: as §1
Mus musculus [16] = assay: Drug metabolism in male PXR-humanized mouse assessed as urinary alpha-carboxymethylbutylhydroxychroman glucuronide level at 500 mg/kg for 7 to 14 days dosed through vitamin E-deficient base diet by UPLC-ESI-QTOFMS method based metabolomics analysis; assay type: ADME, organism-based, Urine; details: in vivo, po
How it was run: (§3)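 Male mice from three weeks of age on vitamin E deficient diet; at eight weeks, 24 h predose urine in metabolic cages, then half switched to the same diet supplemented with 500 mg/kg DL-α-tocopheryl acetate. 24 h urine collected at nine and 10 weeks. Urinary metabolites quantitated by UPLC-MRM on triple-quadrupole MS against authentic standards and calibration curves, normalized to urinary creatinine (µmol/mmol creatinine); mean ± SEM, two-tailed unpaired t-test.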

Mus musculus [17] = assay: Drug metabolism in male wild type mouse assessed as urinary alpha-carboxyethylhydroxychroman glycine level at 500 mg/kg for 7 to 14 days dosed through vitamin E-deficient base diet by UPLC-ESI-QTOFMS method based metabolomics analysis; assay type: ADME, organism-based, Urine; details: in vivo, po
Mus musculus [18] = assay: Effect on Ugt1a6b gene expression in wild type mouse liver at 500 mg/kg for 7 to 14 days dosed through vitamin E-deficient base diet by qPCR method; assay type: ADME, organism-based; details: in vivo, po; how it was run: as §1
Mus musculus [19] = assay: Drug metabolism in male PXR-humanized mouse assessed as urinary alpha-carboxyethylhydroxychroman glucuronide level at 500 mg/kg for 7 to 14 days dosed through vitamin E-deficient base diet by UPLC-ESI-QTOFMS method based metabolomics analysis; assay type: ADME, organism-based, Urine; details: in vivo, po; how it was run: as §3
Mus musculus [20] = assay: Effect on Ugt1a6a gene expression in male PXR null mouse liver at 500 mg/kg for 7 to 14 days dosed through vitamin E-deficient base diet by qPCR method; assay type: ADME, organism-based; details: in vivo, po; how it was run: as §1
Mus musculus [21] = assay: Effect on Ugt2b34 gene expression in male PXR null mouse liver at 500 mg/kg for 7 to 14 days dosed through vitamin E-deficient base diet by qPCR method; assay type: ADME, organism-based; details: in vivo, po; how it was run: as §1
Mus musculus [22] = assay: Induction of Cyp3a11 gene expression in male PXR-humanized mouse liver at 500 mg/kg for 7 to 14 days dosed through vitamin E-deficient base diet by qPCR method; assay type: ADME, organism-based; details: in vivo, po; how it was run: as §2
Mus musculus [23] = assay: Induction of Cyp4f16 gene expression in wild type mouse liver at 500 mg/kg for 7 to 14 days dosed through vitamin E-deficient base diet by qPCR method; assay type: ADME, organism-based; details: in vivo, po; how it was run: as §2
Mus musculus [24] = assay: Drug metabolism in male PXR-humanized mouse assessed as urinary alpha-carboxyethylhydroxychroman glycine level at 500 mg/kg for 7 to 14 days dosed through vitamin E-deficient base diet by UPLC-ESI-QTOFMS method based metabolomics analysis; assay type: ADME, organism-based, Urine; details: in vivo, po
Mus musculus [25] = assay: Effect on Ugt1a10 gene expression in male PXR-humanized mouse liver at 500 mg/kg for 7 to 14 days dosed through vitamin E-deficient base diet by qPCR method; assay type: ADME, organism-based; details: in vivo, po; how it was run: as §1
Mus musculus [26] = assay: Effect on Ugt1a6a gene expression in wild type mouse liver at 500 mg/kg for 7 to 14 days dosed through vitamin E-deficient base diet by qPCR method; assay type: ADME, organism-based; details: in vivo, po; how it was run: as §1
Mus musculus [27] = assay: Effect on Ugt1a6a gene expression in male PXR-humanized mouse liver at 500 mg/kg for 7 to 14 days dosed through vitamin E-deficient base diet by qPCR method; assay type: ADME, organism-based; details: in vivo, po; how it was run: as §1

## CC(=O)Oc1c(C)c(C)c2c(c1C)CCC(C)(CCCC(C)CCCC(C)CCCC(C)C)O2 (racemic) [alpha-TOCHOPHERYL ACETATE]
Mus musculus [1]
  Activity: Not Active
Mus musculus [2]
  Activity: Not Active
Mus musculus [3]
  Activity: Not Active
Mus musculus [4]
  Activity: Not Active
Mus musculus [5]
  Activity: Not Active
Mus musculus [6]
  Activity: Not Active
Mus musculus [7]
  Activity: Not Active
Mus musculus [8]
  Activity: Not Active
Mus musculus [9]
  Activity: Not Active
Mus musculus [10]
  Activity: Not Active
Mus musculus [11]
  Activity: Not Active
Mus musculus [12]
  Activity: Not Active
Mus musculus [13]
  Drug metabolism: metabolite_detected
Mus musculus [14]
  Activity: Not Active
Mus musculus [15]
  Drug metabolism: metabolite_detected
Cyp2c55
  fold induction: 2.2
Cyp2b10
  fold induction: 7.3
Mus musculus [16]
  Drug metabolism: metabolite_detected
Mus musculus [17]
  Drug metabolism: metabolite_detected
Mus musculus [18]
  Activity: Not Active
Mus musculus [19]
  Drug metabolism: metabolite_detected
Mus musculus [20]
  Activity: Not Active
Mus musculus [21]
  Activity: Not Active
Mus musculus [22]
  Activity: Not Active
Mus musculus [23]
  Activity: Not Active
Mus musculus [24]
  Drug metabolism: metabolite_detected
Mus musculus [25]
  Activity: Not Active
Mus musculus [26]
  Activity: Not Active
Mus musculus [27]
  Activity: Not Active
